Screens from PubChem.
FGF22 binding = binders of human FGF22 protein, primary screen, FGF22 synaptogenesis inhibitor project, biophysical, thermal shift, single point; recombinant FGF22 thermal shift, SYPRO orange fluorescence; percent of sucrose octasulfate shift, DMSO zero; activity (Tm shift, normalised), % at 9.99 µM; Fibroblast growth factor 22 (Homo sapiens), Q9HCT0; 1.5% of 340,000 active;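 active = mean Tm shift, scaled 0 neutral to 100 positive control, at about 1.3% or above, every replicate too, limit read from the data; inconclusive = no clear call, values can overlap the other calls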
E-sel inducer = E-selectin induction in HUVECs, primary screen, imaging, HUVEC, immunofluorescence imaging, single point | P16581 | normalized: neutral wells 0, TNF-alpha wells 100 | activation, % at 7.58 µM | 0.37% of 260,000 active | AID 686992, 2013;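 active = mean E-selectin-positive cell signal at least 10% of the positive control, reached in at least 60% of replicates, without over 20% cell loss; inconclusive = no rule given, readout overlaps actives, possibly toxicity-flagged; inactive = the rest, including those meeting only one limit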
Target sequence (P16581 whole entry, looked up): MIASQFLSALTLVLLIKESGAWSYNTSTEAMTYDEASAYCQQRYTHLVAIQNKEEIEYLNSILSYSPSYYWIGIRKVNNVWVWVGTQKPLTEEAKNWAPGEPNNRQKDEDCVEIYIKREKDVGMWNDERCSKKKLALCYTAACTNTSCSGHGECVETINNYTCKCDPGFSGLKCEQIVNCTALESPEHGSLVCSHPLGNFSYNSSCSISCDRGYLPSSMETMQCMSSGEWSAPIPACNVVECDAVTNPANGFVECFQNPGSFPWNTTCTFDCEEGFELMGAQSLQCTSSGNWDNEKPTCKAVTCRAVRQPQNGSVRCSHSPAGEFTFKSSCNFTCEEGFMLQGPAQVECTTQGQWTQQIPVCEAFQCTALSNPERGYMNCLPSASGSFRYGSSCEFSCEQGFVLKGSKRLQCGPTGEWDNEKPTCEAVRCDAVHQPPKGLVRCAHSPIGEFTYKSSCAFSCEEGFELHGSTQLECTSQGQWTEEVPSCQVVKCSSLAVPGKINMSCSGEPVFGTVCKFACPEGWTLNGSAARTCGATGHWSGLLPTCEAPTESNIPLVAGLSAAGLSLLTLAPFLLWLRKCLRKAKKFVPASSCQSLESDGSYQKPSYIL
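System: HUVEC / Compound: single concentration / Signal: immunofluorescence imaging / Read-out: percent E-selectin-positive cells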
CFTR F508del cor = F508del CFTR correction, initial screen, CFBE line, single point; CFBE cells, YFP halide quenching; stimulated with forskolin plus potentiator P3; % fluorescence drop versus neutral controls; activity (quench increase), % at 7.58 µM; 0.36% of 350,000 active; AID 720511, 2013;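 active = mean added fluorescence quench of at least 8% versus neutral control, with both replicates also reaching 8%; inconclusive = only one of the mean or replicate conditions met; inactive = mean below 8% and not both replicates reaching 8%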;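 also: cells transiently co-express mutant CFTR-F508del with the halide-sensitive YFP; corrector assay measuring rescue of mutant channel to the surface after 24 h compound exposure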
DENV2 CPE rescue = inhibitors of DENV2 cytopathic effect, primary screen, cell-based, plate reader, single concentration | CPE inhibition, % at 9.99 µM | 1.7% of 350,000 active | AID 651640, 2012 | DENV2-infected cells, cytopathic effect rescue; in the data active = CPE inhibition above about 20%, passing the limit was not always enough; inconclusive = no clear call, values can overlap the other calls; tested in BHK-21 cells;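 also: 0% = median of neutral control wells and 100% = median of positive control wells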
ERAP1 HTS inh = human ERAP1 aminopeptidase inhibitors, primary screen, biochemical, single point, plate reader | recombinant ERAP1, Leu-AMC fluorescence, 60 min | inhibition, % at 10.7 µM | 0.15% of 340,000 active | AID 652197, 2013;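 active = mean replicate inhibition of at least 30%, or all replicates individually reaching that 30% level; inactive = mean below 30% and not every replicate reaching it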;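 also: 0% = neutral control wells and 100% = L-leucinethiol positive control wells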
* hit, by the source's call; ? = inconclusive; . = no result given. Most compounds without a hit are left out; they make up all but 3.7% or so of the library.

SMILES | FGF22 binding | E-sel inducer | CFTR F508del cor | DENV2 CPE rescue | ERAP1 HTS inh
COCc1cc(CN2CCN(Cc3ccsc3)C(CCO)C2)ccc1OC (stereo not drawn) | 43* | 2 | -1 | 3 | -1
Cc1ccc(S(N)(=O)=O)cc1NC(=O)/C=C/c1ccc2c(c1)OCO2 | 43* | 8 | 3 | -3 | 4
COc1ccc(NC(=O)Nc2ccc3c(c2)C(=O)N([C@@H](C)CO)C[C@@H](C)[C@@H](CN(C)Cc2ccc4c(c2)OCO4)OCCCC[C@@H](C)O3)cc1 | -1 | 0 | 3 | 34* | 2
COc1ccc(CNC(=O)C(c2ccncc2)N(C(=O)Cc2cccs2)c2ccccc2)cc1 (stereo not drawn) | 0 | 12 | . | 15 | -4
Cc1ccc([N+](=O)[O-])c(OCCCN2C(=O)NC(C)(C)C2=O)c1 | 0 | . | 0 | 0 | 1
O=C(NCCc1c[nH]c2ccccc12)c1ccccc1 | 1 | . | -1 | -1 | 2
O=C(Cc1ccc([N+](=O)[O-])cc1)NCc1ccccn1 | 43* | 0 | 2 | -9 | 1
COc1cccc(S(=O)(=O)N(C)C[C@@H]2Oc3cc(C#CCN(C)C)ccc3S(=O)(=O)N([C@H](C)CO)C[C@H]2C)c1 | 0 | 0 | -5 | ? | 0
COc1ccc2c3c(n(C)c2c1)[C@H](CO)N(C(=O)C1CCOCC1)CC31CN(C(=O)C2CC2)C1 | 0 | 0 | 0 | 22* | 1
CC(C)C#Cc1cnc2c(c1)C(=O)N([C@@H](C)CO)C[C@@H](C)[C@@H](CN(C)C(=O)c1ccc3c(c1)OCO3)O2 | 0 | 0 | -2 | 11 | 0
OC[C@@H]1[C@@H](c2ccc(-c3ccccc3F)cc2)[C@H]2CN(Cc3cncnc3)CCCCN12 | 0 | 1 | 1 | 68* | 1
Cc1ccc(-c2cnc3c(c2)C(=O)N([C@H](C)CO)C[C@H](C)[C@H](CN(C)C(=O)Cc2ccccc2)O3)cc1 | 0 | 0 | -1 | 76* | 2
O=C(Nc1ccccc1)N1CCCCN2[C@H](CO)[C@H](c3ccc(-c4ccncc4)cc3)[C@H]2C1 | 0 | 0 | 3 | 38* | -1
CC1CCN(C(c2cc3cc4c(cc3[nH]c2=O)OCO4)c2nnnn2CC2CCCO2)CC1 (stereo not drawn) | 0 | . | 1 | -1 | -3
O=C(NCCN1CCOCC1)/C(=C\c1ccccc1Cl)NC(=O)c1ccccc1 | 0 | 3 | 0 | -4 | -1
Cn1cc(C(CO)Cc2ccccc2)c2ccccc21 (stereo not drawn) | 0 | 0 | 0 | 25* | 1
CN1CCN(S(=O)(=O)c2cccc(C(=O)Nc3cc(Cl)ccc3N3CCOCC3)c2)CC1 | 0 | . | 5 | 2 | 61*
CCCC(=O)N1CC2(C1)CN(Cc1ccc(Cl)cc1)[C@H](CO)c1[nH]c3cc(OC)ccc3c12 | 0 | ? | 1 | -12 | 0
Cc1ccc2cc(CN(CC3CCCO3)C(=S)Nc3ccccc3)c(=O)[nH]c2c1C (stereo not drawn) | . | 0 | 12* | . | .
CCOC(=O)[C@]12CCC=C1N(Cc1ccc(Cl)cc1Cl)C(=O)[C@H](CC(=O)NCc1cccc(C(F)(F)F)c1)C2 | 1.4* | . | 5 | 7 | 0
CCCC(=O)Nc1ccc2c(c1)C(=O)N(C)[C@H]1CC[C@H](CC(=O)NCCCN(C)C)O[C@H]1CO2 | 0 | 0 | 2 | 49* | 3
Cc1ccc(S(=O)(=O)N(C)C[C@H]2OCCCC[C@H](C)Oc3ccc(NS(=O)(=O)c4c(C)noc4C)cc3C(=O)N([C@@H](C)CO)C[C@@H]2C)cc1 | 0 | . | -2 | 43* | -1
CO[C@@H]1CN(C)C(=O)c2ccc(NC(=O)c3ccc(Oc4ccccc4)cc3)cc2OC[C@H](C)NC[C@@H]1C | 0 | 0 | -3 | ? | -1
O=C(Nc1ccc(C(=O)N2CCN(c3ccccn3)CC2)cc1)c1ccc(Br)o1 | 0 | 0 | 1 | 2 | 3
CCOC(=O)C1CCN(CC(=O)N(CC(C)C)c2c(N)n(CC(C)C)c(=O)[nH]c2=O)CC1 | 44* | . | 0 | -1 | -3
SMILES | FGF22 binding | E-sel inducer | CFTR F508del cor | DENV2 CPE rescue | ERAP1 HTS inh
COc1ccccc1NC(=O)/C=C/c1ccc2c(c1)OCO2 | 0 | 0 | 6 | 4 | -2
O=C(Cc1ccc(Br)cc1)NCc1ccccc1 | 0 | . | 20* | -6 | -8
O=c1oc2c(CN3CCN(CCO)CC3)c(O)ccc2cc1-c1ccccn1 | 0 | 0 | 3 | 1 | 98*
Cc1ccnc(NC2CCCCC2)c1 | 44* | . | -2 | 19 | -1
COC(=O)c1cn(C(=O)c2ccc(OC)c(OC)c2)c2ccccc12 | 0 | 2 | 3 | 26* | 6
C[C@H](CO)N1C[C@H](C)[C@@H](CN(C)S(=O)(=O)c2ccc(Cl)cc2)Oc2c(NC(=O)C3CCCCC3)cccc2C1=O | 0 | -9 | 0 | ? | 2
COc1ccc(S(=O)(=O)Nc2ccc3c(c2)C(=O)N([C@H](C)CO)C[C@@H](C)[C@@H](CN(C)Cc2ccc(Oc4ccccc4)cc2)O3)cc1 | 0 | 0 | 7 | ? | -1
C/C=C/c1ccc([C@@H]2[C@@H](CO)N(C(C)=O)[C@@H]2CNC(=O)CC2CC2)cc1 | 0 | 0 | 1 | 86* | -2
COc1ccccc1N1CC(C(=O)Nc2ccc(S(=O)(=O)N3CCCC3)cc2)CC1=O (stereo not drawn) | 42 | 0 | 9.6* | 0 | 3
COc1ccc(S(=O)(=O)N(C)C[C@@H]2OCCCC[C@H](C)Oc3ccc(NC(=O)Cc4ccccc4)cc3C(=O)N([C@H](C)CO)C[C@H]2C)cc1 | 0 | 0 | -3 | 13 | -4
C[C@@H]1CN([C@H](C)CO)S(=O)(=O)c2ccc(-c3ccccc3F)cc2O[C@H]1CN(C)Cc1cccnc1 | 0 | 1 | 5 | 6 | 1
CC(C)NC(=S)N/N=C1\CCCc2ccccc21 | 43* | . | 0 | -3 | 1
C[C@@H]1CN([C@H](C)CO)S(=O)(=O)c2ccc(-c3ccc(F)cc3)cc2O[C@H]1CN(C)C(=O)Nc1ccc(F)cc1 | . | 0 | 0 | . | .
C[C@H]1CN([C@@H](C)CO)C(=O)Cc2cc(NC(=O)Cc3ccccc3)ccc2O[C@@H]1CN(C)Cc1ccncc1 | 0 | 7 | -3 | 23* | 2
COc1ccc(C2=NOC(C(=O)NCc3ccccc3)C2)cc1 (stereo not drawn) | 0 | . | 11* | 1 | 2
Cc1ccc(S(=O)(=O)Nc2ccc3c(c2)C(=O)N([C@@H](C)CO)C[C@@H](C)[C@H](CN(C)S(=O)(=O)c2cccs2)OCCCC[C@H](C)O3)cc1 | 0 | 0 | -1 | -5 | -3
Cc1c(NC(=O)CN2C(=O)c3ccc([N+](=O)[O-])cc3C2=O)c(=O)n(-c2ccccc2)n1C | 0 | . | 1 | 0 | -1
CC(C)C(=O)Nc1nnc(SCC(=O)Nc2ccc3c(c2)OCCO3)s1 | 1.4* | ? | -1 | . | 1
